Data: ChEMBL document CHEMBL1124558, “Differential effects of a series of hydroxamic acid derivatives on 5-lipoxygenase and cyclooxygenase from neutrophils and 12-lipoxygenase from platelets and their in vivo effects on inflammation and anaphylaxis” (J Med Chem, 1989)
pIC50, pKi: −log10 of the molar value.

How the values were obtained:
[1] = target: T1, Polyunsaturated fatty acid 5-lipoxygenase (Rattus norvegicus, UniProt P12527); assay: In vitro inhibition of rat polymorphonuclear leukocyte 5-lipoxygenase
T1 sequence (P12527 whole entry): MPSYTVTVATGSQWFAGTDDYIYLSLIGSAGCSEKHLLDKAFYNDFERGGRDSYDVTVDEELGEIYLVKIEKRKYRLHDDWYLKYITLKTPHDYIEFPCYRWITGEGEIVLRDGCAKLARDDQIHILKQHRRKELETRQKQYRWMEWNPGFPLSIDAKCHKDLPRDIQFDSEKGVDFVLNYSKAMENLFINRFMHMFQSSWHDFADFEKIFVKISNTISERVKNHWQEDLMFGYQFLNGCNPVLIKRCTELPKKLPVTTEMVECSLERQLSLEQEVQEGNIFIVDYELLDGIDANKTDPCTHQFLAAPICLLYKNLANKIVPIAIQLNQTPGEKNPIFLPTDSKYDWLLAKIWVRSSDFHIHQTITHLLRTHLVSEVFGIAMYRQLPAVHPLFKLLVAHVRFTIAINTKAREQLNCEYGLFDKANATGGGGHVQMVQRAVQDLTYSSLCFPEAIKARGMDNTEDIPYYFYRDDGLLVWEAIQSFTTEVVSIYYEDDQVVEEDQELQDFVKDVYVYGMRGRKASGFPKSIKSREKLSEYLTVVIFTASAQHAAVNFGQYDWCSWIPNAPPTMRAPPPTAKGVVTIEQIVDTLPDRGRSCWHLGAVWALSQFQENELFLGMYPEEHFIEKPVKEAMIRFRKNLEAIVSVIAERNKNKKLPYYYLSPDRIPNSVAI
How it was run: (§1)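 Intact glycogen-elicited peritoneal PMNs pooled from 4–5 Sprague-Dawley rats (250 g), preincubated 5 min at 30 °C with compound in DMSO (≤0.1% final) plus 1 μM indomethacin. Challenge with [14C]arachidonic acid (4 μM) and A23187 (0.8 μM) for 3 min. Extraction, TLC, 5-HETE by scintillation counting.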

Cavia porcellus [2] = assay: In vivo inhibitory activity against guinea pig systemic anaphylaxis when administered a compound dose (60 mg/kg) perorally; assay type: functional; conditions: po
How it was run: (§2)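 Male Hartley guinea pigs sensitised ip with ovalbumin (2.7 mg/kg) plus LPS adjuvant, then challenged 2 weeks later with 1% ovalbumin aerosol for 30 s. Pretreated with pyrilamine, indomethacin and propranolol 20 min before challenge. Compound given in PEG 400 1 h before challenge.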

[3] = target: T2, Cyclooxygenase (Rattus norvegicus) (UniProt P35355+Q63921); assay: In vitro inhibitory activity against rat polymorphonuclear leukocyte Prostaglandin G/H synthase; assay type: protein assay; conditions: concentration not given here
How it was run: (§3)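 Glycogen-elicited peritoneal PMNs from Sprague-Dawley rats were homogenized at 0 °C in 0.1 M Tris-HCl pH 8.2 with 10 μM NDGA. Compound (DMSO ≤0.1%) was preincubated 5 min at 37 °C, then 8 μM [14C]arachidonic acid with 4 mM glutathione and epinephrine was added for 10 min. TxB2 and PGF2α were measured by TLC and scintillation counting.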

Mus musculus [4] = assay: In vivo inhibitory activity against mouse ear inflammation when administered a compound dose (1 mg/ear); assay type: functional
How it was run: (§4)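 Compound or ethanol vehicle applied topically to one ear of male DBA/2J mice 60 min before arachidonic acid (2 mg/ear). […] Groups of 5 mice.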

[5] = target: T3, Cysteinyl leukotriene receptor 1 (Cavia porcellus, UniProt Q2NNR5); assay: Activity to bind against [3H]LTD4 radioligand in guinea pig
T3 sequence (Q2NNR5 whole entry): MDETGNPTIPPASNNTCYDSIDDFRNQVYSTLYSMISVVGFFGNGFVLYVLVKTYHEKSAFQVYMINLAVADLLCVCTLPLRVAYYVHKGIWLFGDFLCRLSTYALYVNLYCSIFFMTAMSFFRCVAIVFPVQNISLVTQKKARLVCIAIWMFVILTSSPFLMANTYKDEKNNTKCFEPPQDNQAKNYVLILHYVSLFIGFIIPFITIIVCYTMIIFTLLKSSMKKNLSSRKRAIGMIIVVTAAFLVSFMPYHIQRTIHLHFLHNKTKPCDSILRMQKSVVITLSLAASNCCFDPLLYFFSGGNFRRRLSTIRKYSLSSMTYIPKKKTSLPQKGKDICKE

[6] = target: T4, Polyunsaturated fatty acid 5-lipoxygenase (Homo sapiens, UniProt P09917); assay: In vitro inhibition of polymorphonuclear leukocyte derived human 5-lipoxygenase
T4 sequence (P09917 whole entry): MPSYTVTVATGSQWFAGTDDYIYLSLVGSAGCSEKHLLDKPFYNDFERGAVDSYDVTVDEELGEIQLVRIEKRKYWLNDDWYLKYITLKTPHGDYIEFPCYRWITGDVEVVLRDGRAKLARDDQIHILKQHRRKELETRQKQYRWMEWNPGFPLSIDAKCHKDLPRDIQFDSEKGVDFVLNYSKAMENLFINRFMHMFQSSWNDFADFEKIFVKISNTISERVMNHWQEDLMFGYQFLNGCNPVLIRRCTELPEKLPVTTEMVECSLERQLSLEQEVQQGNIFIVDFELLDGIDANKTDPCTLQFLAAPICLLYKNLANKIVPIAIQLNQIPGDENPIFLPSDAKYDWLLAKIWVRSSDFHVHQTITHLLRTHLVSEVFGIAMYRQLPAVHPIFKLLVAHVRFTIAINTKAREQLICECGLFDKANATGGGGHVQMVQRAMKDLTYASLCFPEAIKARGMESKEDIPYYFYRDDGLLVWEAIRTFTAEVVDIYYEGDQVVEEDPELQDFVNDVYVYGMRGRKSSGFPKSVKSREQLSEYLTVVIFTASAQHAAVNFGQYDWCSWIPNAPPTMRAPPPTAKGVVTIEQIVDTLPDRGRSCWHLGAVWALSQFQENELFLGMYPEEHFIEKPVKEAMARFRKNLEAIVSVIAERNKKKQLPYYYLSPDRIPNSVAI
How it was run: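 PMNs from venous blood of healthy volunteers, isolated by dextran sedimentation and Percoll gradient (>90% pure) and held in Ca/Mg PBS with 1 mg/mL glucose and 1 μM indomethacin. Challenged with calcium ionophore and [14C]arachidonic acid for 3 min. 5-HETE measured by TLC and scintillation counting; IC50 read graphically.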

[7] = target: T4, Polyunsaturated fatty acid 5-lipoxygenase; assay: In vitro inhibitory activity against polymorphonuclear leukocyte 5-lipoxygenase in human cell at 10 uM
How it was run: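 Human PMNs from venous blood of a healthy volunteer (EDTA) were purified by dextran sedimentation, a Percoll gradient and NH4Cl red-cell lysis (>90% pure). They were held in Ca/Mg PBS with 1 mg/mL glucose and 1 μM indomethacin, then challenged with A23187 (0.8 μM) and [14C]arachidonic acid (4 μM) for 3 min. 5-HETE was measured by TLC and scintillation counting.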

[8] = target: T5, Polyunsaturated fatty acid 5-lipoxygenase (Rattus norvegicus) (UniProt P12527); assay: In vitro inhibitory activity against polymorphonuclear leukocyte 5-lipoxygenase in rat cell at 1 uM; how it was run: as §1
T5 sequence (whole entry): T1 sequence (P12527 whole entry)

[9] = target: T6, Arachidonate 12-lipoxygenase (Rattus norvegicus) (UniProt Q02759); assay: In vitro inhibitory activity against rat platelet 12-lipoxygenase at 30 uM
T6 sequence (whole entry): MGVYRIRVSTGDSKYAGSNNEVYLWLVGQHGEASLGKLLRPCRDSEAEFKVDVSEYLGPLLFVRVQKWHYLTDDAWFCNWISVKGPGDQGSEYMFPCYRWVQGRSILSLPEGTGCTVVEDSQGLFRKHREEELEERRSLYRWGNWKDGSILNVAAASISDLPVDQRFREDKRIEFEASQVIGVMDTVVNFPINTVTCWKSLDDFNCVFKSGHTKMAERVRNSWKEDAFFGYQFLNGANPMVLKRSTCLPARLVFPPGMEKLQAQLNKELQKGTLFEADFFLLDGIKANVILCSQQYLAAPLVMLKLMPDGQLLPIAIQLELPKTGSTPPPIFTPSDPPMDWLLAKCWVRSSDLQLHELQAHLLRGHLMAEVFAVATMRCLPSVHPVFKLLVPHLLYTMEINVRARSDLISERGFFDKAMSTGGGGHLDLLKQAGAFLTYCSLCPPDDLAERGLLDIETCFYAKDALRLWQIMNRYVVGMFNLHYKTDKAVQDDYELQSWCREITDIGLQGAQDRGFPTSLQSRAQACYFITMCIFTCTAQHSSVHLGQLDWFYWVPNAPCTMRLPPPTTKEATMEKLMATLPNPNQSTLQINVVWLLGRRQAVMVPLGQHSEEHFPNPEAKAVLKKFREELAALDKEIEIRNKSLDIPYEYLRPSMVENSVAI
How it was run: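 Cell-free cytosolic 12-lipoxygenase from Sprague-Dawley rat platelets (0.4 mg/mL), preincubated 5 min at 30 °C with compound in DMSO (≤0.1% final), 25 mM Tris pH 7.4, 1 μM indomethacin, 100 μM glutathione; reaction started with 6 μM [14C]arachidonic acid and quenched with citric acid/NDGA after 3 min. 12-HETE isolated by TLC and counted by scintillation; % inhibition, duplicate.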

[10] = target: T2, Cyclooxygenase (Rattus norvegicus); assay: Inhibition of Prostaglandin G/H synthase in rat polymorphonuclear leukocytes; assay type: cell-based; parameters: concentration or dose not given beside the values; conditions: concentration not given here
How it was run: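 Homogenate of glycogen-elicited rat peritoneal PMNs in 0.1 M Tris-HCl pH 8.2 with 10 μM NDGA, preincubated 5 min at 37 °C with compound (≤0.1% DMSO). [14C]arachidonic acid (8 μM) added with 4 mM glutathione and epinephrine; 10 min reaction. TxB2 and PGF2α separated by TLC and counted.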

Cavia porcellus [11] = assay: In vivo inhibitory activity against guinea pig systemic anaphylaxis when administered a compound dose (50 mg/kg) perorally; assay type: functional; conditions: po; how it was run: as §2
Mus musculus [12] = assay: In vivo inhibition of mouse ear inflammation; assay type: functional; parameters: concentration or dose not given beside the values; how it was run: as §4
Cavia porcellus [13] = assay: In vivo inhibitory activity against guinea pig systemic anaphylaxis when administered a compound dose (10 mg/kg) intravenously; assay type: functional; conditions: iv
Cyclooxygenase = target: T7, Cyclooxygenase (Rattus norvegicus, UniProt P35355+Q63921); assay: In vitro inhibitory activity against rat polymorphonuclear leukocyte Prostaglandin G/H synthase at 100 uM; assay type: protein assay; how it was run: as §3
T7 sequence (P35355 whole entry): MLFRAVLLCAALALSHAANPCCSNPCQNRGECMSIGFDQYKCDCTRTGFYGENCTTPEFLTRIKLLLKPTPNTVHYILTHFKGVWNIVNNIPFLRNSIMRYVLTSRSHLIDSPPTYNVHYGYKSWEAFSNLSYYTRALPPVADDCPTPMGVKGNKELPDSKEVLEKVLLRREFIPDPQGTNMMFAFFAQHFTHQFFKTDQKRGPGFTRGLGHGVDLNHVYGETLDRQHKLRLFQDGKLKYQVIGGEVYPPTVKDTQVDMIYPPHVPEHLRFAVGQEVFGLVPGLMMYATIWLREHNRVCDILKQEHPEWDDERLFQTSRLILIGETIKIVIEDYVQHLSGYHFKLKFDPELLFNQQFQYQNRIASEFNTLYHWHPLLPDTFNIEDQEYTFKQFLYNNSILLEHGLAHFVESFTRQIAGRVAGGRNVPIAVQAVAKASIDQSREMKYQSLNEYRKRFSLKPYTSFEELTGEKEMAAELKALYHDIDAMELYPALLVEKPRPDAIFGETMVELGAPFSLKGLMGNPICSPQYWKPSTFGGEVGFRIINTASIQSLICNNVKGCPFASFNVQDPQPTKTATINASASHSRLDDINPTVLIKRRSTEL
T7 sequence (Q63921 whole entry): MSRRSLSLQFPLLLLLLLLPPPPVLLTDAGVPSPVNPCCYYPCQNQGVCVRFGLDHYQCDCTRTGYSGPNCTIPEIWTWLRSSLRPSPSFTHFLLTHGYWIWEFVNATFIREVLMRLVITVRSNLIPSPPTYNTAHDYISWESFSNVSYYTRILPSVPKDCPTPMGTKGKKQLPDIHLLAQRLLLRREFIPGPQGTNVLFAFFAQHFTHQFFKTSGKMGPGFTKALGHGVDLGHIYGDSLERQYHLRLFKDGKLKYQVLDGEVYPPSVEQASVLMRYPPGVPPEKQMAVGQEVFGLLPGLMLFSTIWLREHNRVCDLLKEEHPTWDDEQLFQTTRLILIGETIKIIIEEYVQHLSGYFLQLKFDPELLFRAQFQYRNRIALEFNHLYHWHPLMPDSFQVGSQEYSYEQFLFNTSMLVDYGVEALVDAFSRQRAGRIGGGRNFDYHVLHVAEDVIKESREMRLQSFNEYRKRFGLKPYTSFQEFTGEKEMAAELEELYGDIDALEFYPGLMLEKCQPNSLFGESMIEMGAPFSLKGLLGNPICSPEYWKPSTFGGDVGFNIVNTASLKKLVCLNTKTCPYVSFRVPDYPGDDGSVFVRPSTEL

[14] = target: T5, Polyunsaturated fatty acid 5-lipoxygenase (Rattus norvegicus); assay: In vitro inhibitory activity against polymorphonuclear leukocyte 5-lipoxygenase in rat cell at 10 uM; how it was run: as §1
12-lipoxygenase = 12-lipoxygenase (Rattus norvegicus, UniProt F1LQ70); assay: In vitro inhibitory activity against rat platelet 12-lipoxygenase
Cavia porcellus [15] = assay: In vivo inhibitory activity against guinea pig systemic anaphylaxis when administered a compound dose (200 mg/kg) perorally; assay type: functional; conditions: po; how it was run: as §2

Sequence of 12-lipoxygenase (F1LQ70 whole entry, looked up): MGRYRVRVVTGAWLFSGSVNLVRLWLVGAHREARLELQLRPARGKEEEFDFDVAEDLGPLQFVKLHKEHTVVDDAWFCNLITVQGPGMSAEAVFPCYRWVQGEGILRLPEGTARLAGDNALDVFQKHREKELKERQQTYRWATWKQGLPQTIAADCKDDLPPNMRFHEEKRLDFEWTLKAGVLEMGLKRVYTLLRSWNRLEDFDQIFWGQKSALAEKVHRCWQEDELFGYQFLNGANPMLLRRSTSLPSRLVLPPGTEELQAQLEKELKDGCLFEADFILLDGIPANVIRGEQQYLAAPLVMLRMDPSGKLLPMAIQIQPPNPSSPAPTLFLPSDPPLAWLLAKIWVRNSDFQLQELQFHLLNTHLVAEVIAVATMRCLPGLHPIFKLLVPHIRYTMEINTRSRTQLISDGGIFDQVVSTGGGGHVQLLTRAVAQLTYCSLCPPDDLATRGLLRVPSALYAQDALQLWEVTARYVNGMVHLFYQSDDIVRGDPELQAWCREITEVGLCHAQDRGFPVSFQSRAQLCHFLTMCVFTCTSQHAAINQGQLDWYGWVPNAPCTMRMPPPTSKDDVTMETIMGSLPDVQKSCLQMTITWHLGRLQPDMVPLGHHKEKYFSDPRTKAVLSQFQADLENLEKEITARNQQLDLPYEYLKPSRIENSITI

CN(O)C(=O)Cc1ccc(OCc2ccc3ccccc3n2)cc1
pIC50 [1]: 6.46 | inhibition in vivo at 60 mg/kg (Cavia porcellus [2]): 94% | inhibition [3]: < 10% | Inhibition (Mus musculus [4]): 48% | pKi [5]: 6.00 | pIC50 [6]: 6.00

O=C(/C=C/c1ccc(OCc2ccccc2)cc1)N(O)CCc1ccccc1
Inhibition [7]: < 10% | inhibition [8]: 24% | inhibition [9]: 3% | inhibition [10]: < 10%

O=C(CCCc1ccccc1)N(O)CCc1ccccc1
pIC50 [1]: 6.52 | inhibition in vivo at 50 mg/kg (Cavia porcellus [11]): 17% | Inhibition (Mus musculus [12]): 56% | inhibition in vivo at 10 mg/kg (Cavia porcellus [13]): 50% | inhibition [10]: 44% | pIC50 [6]: 6.74

O=C(O)CCCCN(O)C(=O)Cc1ccc(OCc2ccccc2)cc1
Inhibition (Cyclooxygenase): 50% | inhibition [14]: 21%

O=C(Cc1ccc(OCc2ccccc2)cc1)N(O)CCc1ccccc1
pKi (12-lipoxygenase): 5.80 | inhibition in vivo at 200 mg/kg (Cavia porcellus [15]): 17% | Inhibition (Mus musculus [12]): 39% | inhibition [10]: < 10%
